Reference: the EternaBench riboswitch data

Tested on: MS2 coat protein
Test: apparent Kd, MS2 coat protein; higher = weaker binding; RNA-MaP array; FMN 200 µM where present
Method in brief: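 Green signal from SNAP-549-labelled MS2 coat protein was normalised to red-channel RNA signal and to the median Fmax of control clusters. The protein was titrated from 0.7 or 1.5 nM, doubling to 3 µM, without and then with constant ligand, over designs transcribed by stalled E. coli RNA polymerase on Illumina sequencing-chip clusters, in 100 mM Tris-HCl pH 7.5, 80 mM KCl, 4 mM MgCl2, BSA, DTT, yeast tRNA and Tween-20. The apparent Kd is the median of filtered per-cluster binding-curve fits.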

[1] = designed as: OFF switch for flavin mononucleotide, no ligand
[2] = ligand present: flavin mononucleotide, designed as: OFF switch for flavin mononucleotide
[3] = designed as: ON switch for flavin mononucleotide, no ligand
[4] = ligand present: flavin mononucleotide, designed as: ON switch for flavin mononucleotide

Sequence | apparent Kd [1] | apparent Kd [2] | apparent Kd [3] | apparent Kd [4]
AGUGUGUGGCAGGAUAUUCUGGUCGUGAGUCGGGAAGAAGGGUCUACAUGAGGAUCACCCAUGUGAGCGGUUGA | 99.4 nM | 258 nM |  | 
AUUUAUGUCAUAGGAUAUAUAAAUAAAUUUAUAACAUGAGGAUCACCCAUGUACUUGGGUAUUAGGUAGAAGGAUGAUAAGAAU |  |  | 572 nM | 254 nM
CAGGACAGAGGAUAUACAUAGAUACAGAUUCAUGUAGAACUACAUGAGGAUCACCCAUGUAGAAGGCUGUCCUG | 29.5 nM | 300 nM |  | 
UUAUUUUGUCAAGGAUAUGUAAUAUAGAUUAGAAAACAUGAGGAUCACCCAUGUAUAUGGUGGGAACAGAAGGUGAAUGGUUUA | 196 nM | 161 nM |  | 
AAGUAUAAGGGCAUUAAACAUGAGGAUCACCCAUGUACAAUAGAGGAUAUGCAUUUUGGUUUAGAGUAGAAGGUUAGAGAAUAU | 28 nM | 33.4 nM |  | 
GUCGGAAACGACAAAAGUACCCGAGCAGAAGGCAUGUCAUAAGACAUGAGGAUCACCCAUGUGCAUGAGGAUAUGCUCGGGUAC |  |  | 5.83 nM | 5.28 nM
GGAGCCGGCACCGAGGAUAUUCAUAUUAAAACAUGAGGAUCACCCAUGUAGGCCAGAAGGCCUUGGGAGAAGGCGGACCGGCUCG |  |  | 654 nM | 31.1 nM
GCUGUCGCAUGAGGAUAUGGUCAGCUUUGCUGACCAGAAGGCAUGUCAAUAGACAUGAGGAUCACCCAUGUAGUUUGGGCGGCU |  |  | 985 nM | 99.2 nM
AGUUGAAGGUAGAAGGGUGACAUGAGGAUCACCCAUGUGCGAGCAUCGGACGAAGAUGGCUCGCCACAGGAUAUACCUUCAAUU |  |  | 41.2 nM | 44.4 nM
GUCAGCACGUGAGGAUAUACAACACUGCUUCGGCAGUGUAUUAAGAUCACAUGAGGAUCACCCAUGUAGAAGGCACGAGCUGAU | 13.6 nM | 268 nM |  | 
GCCUGACAUGAGGAUCACCCAUGUGAGGAUAUUUGGAUUGAGGAGUAGCACAUAGUCCAAAGAAGGUAUGUGGG | 24.7 nM | 60.7 nM |  | 
CGUGGACAUGAGGAUCACCCAUGUGAGGAUAUCGGCUGGUACGUGUUGGCUGGCAUCUCGAGAAGGCACAUAGU | 43.8 nM | 80.4 nM |  | 
GCGCUGCGUCAGAAGGGCCGAAAAGAGAAGAUGGCAGGAUAUGACAUGAGGAUCACCCAUGUACACGUCGCCAUGGGUGUUGGU | 184 nM | 36.4 nM |  | 
CUCUUGUAAGGAUAUGACUACAUAAAAAAAAAAAAAUGUAGUCAGAAGGUACAUGAGGAUCACCCAUGUACUAA | 20.9 nM | 22.1 nM |  | 
GUAUCUUAUGAGAAGGCGAUCAUGAAACAUGAUCGAGGAUAUCAUGUAAACAUGAGGAUCACCCAUGUAUGGGUAUUAUGGUAU |  |  | 95 nM | 80.2 nM
GCACGGUAUGUAGGAUAUGCAUAGCAUUGCUAUGCAGAAGGACAUGAGGAUCACCCAUGUAUGUAUUCCAUACUAAUCCCGUGA | 5.72 nM | 5.98 nM |  | 
GGGUACAUCCGAGGAUAUCAUGUAAAUACAUGAGGAUCACCCAUGUCGAUGGAGACAUCGGAGAUUGAGAAGGCCGAUGUACCG |  |  | 344 nM | 22.9 nM
AGAAAAUAUGGGUAGGAUAUAUAAAGAGAAACAUGAGGAUCACCCAUGUAAAGACGAGAGUCAAAAUAGAAGGACUAAAGAAAGAA |  |  | 76 nM | 59.6 nM
AGCUGUGGCCGAGGAUAUCUGUUUCAUAAAACCGAAAUAUAAUCGGACAUGAGGAUCACCCAUGUAGAGAAGGCGGUCUCAGCA | 16.6 nM | 14.9 nM |  | 
AAAAAAAAAAGGCAGGAUAUCCAAAAAAAAACAUGAGGAUCACCCAUGUAAAAAAAAAAAAAGUGGGAGAAGGGCCAAAAAAAAAA |  |  | 45.3 nM | 15.6 nM
GGAAGCUCAACGGAGCUAAGGUAGAAGGAUAUCCACGGCUAUAUCCACAUGAGGAUCACCCAUGUGGAGAAGGUCUAUCUUAAG | 5.83 nM | 10.4 nM |  | 
GUUUAGUGAGGAUAUGUGGCGUGGAUCGAGCGCGGUCGGCUACAGAAGGCACAUGAGGAUCACCCAUGUUUCUC | 106 nM | 280 nM |  | 
CUAGCGAGUGAGAAGGCCAGCUUUUAUACAUGAGGAUCACCCAUGUAGCCCUAAAGGGUAUGCAUGGAGGAUAUCACGAGCCUG |  |  | 11.7 nM | 7.03 nM
GGUUUGGGAGGAUAUGGUUUUAAUAACAUGAGGAUCACCCAUGUAAAUAGAUCUUCGAGGCCAGAAGGCUCGGGCC | 63.8 nM | 120 nM |  | 

Sequence | apparent Kd [1] | apparent Kd [2] | apparent Kd [3] | apparent Kd [4]
CAGGAUAGAGGAUAUGCAUAGAUACAGAUUCAUGUAAUCCUACAUGAGGAUCACCCAUGUAGAAGGCUAUCCUG | 15.1 nM | 35 nM |  | 
GCAGCAUAGUUUACUAGCUGUUACAUGAGGAUCACCCAUGUUCAGGAUAUGGUCUGGAUUACAGGCCAGAAGGGAACAAGCUGC | 14.8 nM | 12 nM |  | 
CUGUGUGACCGAGGAUAUAGACAUGAGGAUCACCCAUGUACGCCCAUCCAUGAAAGGUCCGUCGUCUAGAAGGCGGAGGCAAUG | 11.2 nM | 23.4 nM |  | 
UGAUAACAUGUAGGAUAUGCAGCAUUGACCACUGCAGAAGGACAUGAGGAUCACCCAUGUAGUUGUACUAUGGGAUCACGCAAU | 419 nM | 194 nM |  | 
GAUGGCUUAGGAUAUCAAAGUUACCACAUGAGGAUCACCCAUGUAUGGGAGAUGGAUAAAUGAGAAGGAGGGUGUU | 174 nM | 133 nM |  | 
CAAGACAUUCGAAACUGCCGGCCGCAGGAUAUGGGUCGUUUAUACAUGAGGAUCACCCAUGUCGCCUAGAAGGGCGGCUGGGUC |  |  | 174 nM | 17.6 nM
CCACGUCACAUGAACAUGAGGAUCACCCAUGUAAAUUCUCAUGAGGAUAUGGAUCCUAAUUGGAUCCAGAAGGCAUGGACGUGG |  |  | 842 nM | 348 nM
GCGAAUCAGUGAGGAUAUACAUAAAUUAUAACAGUAGAAGGCACAUACCUCAAGACAUGAGGAUCACCCAUGUGACAUAUCGCU | 258 nM | 488 nM |  | 
AUCUCGUCAGGAUAUGACUACAUAAAAAAUAAAAAAUGUAGUCAGAAGGGACAUGAGGAUCACCCAUGUACCAA | 19.1 nM | 18.4 nM |  | 
AGCUACGUUUCGUAGCAGUGUCAUCGAGAAGGCCCUGACAUGAGGAUCACCCAUGUUGUUACAUGGGAGGAUAUCGAUGAUACG |  |  | 12.2 nM | 4.68 nM
GCGUAUUAGGUGUAGCUAGACAUUCAAGAAGGGUGAAGAACAUGAGGAUCACCCAUGUAGUUUUUACAGGAUAUUGAUUUACGC |  |  | 269 nM | 14.9 nM
ACAUGCAUAGCGAUAUGAUCGAGAGAUCAUGUCGCAAAAUUUAGAAGGACAUGAGGAUCACCCAUGUAGGAUAUGGGAGCAUGA |  |  | 43.8 nM | 12.9 nM
GGAGAGGAAACAUGAGGAUCACCCAUGUGAGUGGUCCGAAGAUAGGAUAUCCACACGAGAAGUGUGGAGAAGGAUCACCUCUCC | 746 nM | 571 nM |  | 
UGUUCUAUGUAGAAGGCCCAUAUCUGUACUUAGGGAGGAUAUACAUGAGGAUCACCCAUGUGUAGAGCUGGUGGACUGGUCAGC | 16.5 nM | 37.2 nM |  | 
GUAGCAUACCGAGGAUAUUCAUACCGAAAACGGACAUGAGGAUCACCCAUGUGGCGAAAGCCUUGGGAGAAGGCGGAAUGCUAC |  |  | 592 nM | 26.2 nM
GGAUGACAUAGUCAUCCUUAACGAACAUGAGGAUCACCCAUGUAGGAUAUGCUACUCAAAGAGUAGCAGAAGGGCGUGUGUCUU | 42.6 nM | 49 nM |  | 
AGAUGCUCGAGUCGACAUGAGGAUCACCCAUGUACAGUUAGUGAGGAUAUCUGAGACACAUAGUAGGAGAAGGCGCGAACGUGA | 84.4 nM | 192 nM |  | 
GUCUCGAUGUAAGGAUAUGCAGUGGAAUACACUGCAGAAGGUACAUGAGGAUCACCCAUGUAACUCUAAUAAUAAUAACGAGAC | 12 nM | 19.2 nM |  | 
AAAACUGGAGGAUAUACAUGAGGAUCACCCAUGUGUGGAUGGGCUGUGUCGGCGUCAGGUAGAAGGCCACAAAA | 70 nM | 130 nM |  | 
UGAUCGAGAGAUCUUAGAUUCUGGUAGGAUAUACAUUAUGUUUAAAAUACAUGAGGAUCACCCAUGUAGAAGGACUAGAGUCUA | 6.76 nM | 13.9 nM |  | 
GCAGGGUAUGAGAAGGCAUAAUUUAUCUAACCACAUGAUUACAUGAGGAUCACCCAUGUUUCCAAUGAGGAUAUCAUACCGUGC | 8.05 nM | 7.54 nM |  | 
GUCAGCUCGUGAGGAUAUACAACACUGCUUCGGCGGUGUAUUAAGAUCACAUGAGGAUCACCCAUGUAGAAGGCACGAGCUGAU | 13.1 nM | 249 nM |  | 
UUGGACGUCGUAGGAUAUGUAGGAUAUUCCUACAUGAGGAUCACCCAUGUUGACAUGGAAGAAGGCCAGAAGGACGAUGUCCAU |  |  | 930 nM | 100 nM
